Measured values gathered from unrelated publications.
Target: G protein-coupled receptor kinase 4 (GRK4, Homo sapiens, UniProt P32298)

SMILES | effect on | technique | concentration | remaining binding
COc1ccc2c(O[C@@H]3C[C@H]4C(=O)N[C@]5(C(=O)O)CC5/C=C\CCCCC[C@H](NC(=O)OC5CCCC5)C(=O)N4C3)cc(-c3csc(NC(=O)C(C)C)n3)nc2c1C (stereo partly drawn) | cell-free assay | competition with immobilised ligand | 1 µM | 67%
C[C@H]1CCN(c2nccc(-c3cnn4ncccc34)n2)C1 | binding |  | 1 µM | 54%
O=C(c1ccc(Nc2ncc(Cl)c(-c3ccc(Cl)s3)n2)cc1)N1CCC(N2CCCC2)CC1 | binding | competition with immobilised ligand | 1 µM | 1.1%
C[C@@H](c1ccc(-n2cnc3c(N)ncnc32)cc1)N1CCc2nn(C)c(Cc3ccccc3)c2C1=O | binding | competition with immobilised ligand | 0.1 µM | 59%
CN(C)c1nccc(-c2cnn3ncccc23)n1 | binding |  | 1 µM | 100%
COc1cccc(CNC(=O)c2nc3scc(COCc4ccc(C(=O)O)cc4)c3c(=O)[nH]2)c1 | cell-free assay | competition with immobilised ligand | 1 µM | 72.1%
C=CC(=O)N1CCC(C(=O)NCC(=O)N2CCN(c3nc(-c4cnc(N)nc4C(F)F)nc(N4CCOCC4)n3)CC2)CC1 | binding | competition with immobilised ligand | 1 µM | 100%
C[C@@]1(Cc2ccc(C#N)cc2)C(=O)N(c2cc(Cl)cc(Cl)c2)c2ncc(C(=O)NC3(c4nc(C5CCC5)no4)CC3)n21 | cell-free assay | competition with immobilised ligand | 1 µM | 100%
N[C@H]1CCN(c2nccc(-c3cnn4ncccc34)n2)C1 | binding |  | 1 µM | 75%
O=C(c1ccc(Nc2nccc(-c3cc4ccccc4s3)n2)cc1)N1CCC(N2CCCC2)CC1 | binding | competition with immobilised ligand | 1 µM | 0.4%
O=C(Nc1c[nH]nc1C(=O)NC1CCNCC1)c1cc(F)cc(F)c1 | binding | competition with immobilised ligand | 1 µM | 100%
Nc1cnc(N2CCc3cc(S(=O)(=O)Nc4c(F)cc(Cl)cc4F)cc(N4CCCC4=O)c32)nc1 | cell-free assay | competition with immobilised ligand | 1 µM | 100%
Cc1cnn2ncc(-c3ccnc(N(C)C)n3)c2c1 | binding |  | 1 µM | 55%
O=C(NCCCC1CCCCC1)c1ccc(CNC(=O)c2cnn(-c3ccccc3)c2C(F)(F)F)cc1 | cell-free assay | competition with immobilised ligand | 0.1 µM | 100%
FC(F)(F)Oc1cccc(-c2cnc3ccc(-c4ccncc4)nn23)c1 | cell-free assay | competition with immobilised ligand | 5 µM | 43%
CNC(=O)[C@@H]1CC[C@@H](n2c(-c3ccc4cnccc4c3)nc3ccc(C(=O)NCc4cccc(C(N)=O)c4)cc32)C1 | binding | competition with immobilised ligand | 1 µM | 93%
CN(CCCC(F)(F)F)c1nccc(-c2cnn3ncccc23)n1 | binding |  | 1 µM | 100%
CCN1CCN(Cc2ccc(C(=O)Nc3ccc(C)c(Oc4ccc5c(c4)CC(=O)N5)c3)cc2C(F)(F)F)CC1 | binding | competition with immobilised ligand | 1 µM | 100%
O=C(NCCCN1CCOCC1)c1ccc(Nc2ncc(Cl)c(-c3ccc(Cl)s3)n2)cc1 | binding | competition with immobilised ligand | 1 µM | 2.7%
O=C1CCc2cc(Nc3cc(OC4CCOCC4)c([N+](=O)[O-])cc3Cl)ccc2N1 | cell-free assay | competition with immobilised ligand | 1 µM | 100%
CN(c1nccc(-c2cnn3ncccc23)n1)C1CC1 | binding |  | 1 µM | 72%
